Assay [1] concerns the target recombinant WT mouse RyR2 (Mus musculus, UniProt E9Q401). Kind of assay: TAA block of EMD 41000-activated WT RyR2, single channel in planar bilayer. The assay is classed as biochemical.
The next assay relates to RyR2. Put plainly: ShBP block of RyR2 in symmetrical 610 mM KCl. The assay is classed as biochemical. The note with it: for block at high K+ activity: preliminary, symmetrical 610 mM KCl plus up to 100 µM EMD 41000.
The test system of the next assay is WT mouse RyR2. Kind of assay: TAA block of ryanodine-modified WT RyR2, single channel. The note with it: 60 mV; for rate of dissociation (koff), difference TBA vs TPeA: 200 µM TBA or 100 µM TPeA, 1 µM ryanodine-modified; for level of block: ryanodine-modified WT, 100 µM TPeA (200 µM TBA). The assay is classed as biochemical. In outline:
(§1)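 Ryanodine-modified single channels were used: purified HEK293-expressed mouse RyR2 (WT or mutant) in PE bilayers, symmetrical KCl/HEPES pH 7.2, room temperature. TAA was added to […], with the holding potential at 60 mV. Data were filtered at 5 kHz and sampled at 20 kHz. Open and blocked lifetimes came from 50% threshold analysis of ≥2 min records, and blocking parameters were derived from them. Mean ± SEM, unpaired t tests.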

Assay [2] has as its target T1, I4861A RyR2 (Mus musculus, UniProt E9Q401, I4860A/I4861A). Kind of assay: TPeA block of EMD 41000-activated I4861A RyR2. The assay is classed as biochemical. The note with it: 60 mV.
Assay [3] concerns the target T2, I4862A RyR2 (Mus musculus, UniProt E9Q401, I4861A). Kind of assay: TPeA block of EMD 41000-activated I4862A RyR2. The assay is classed as biochemical. The note with it: 60 mV.
In assay [4] the target is T3, L4865A RyR2 (Mus musculus, UniProt E9Q401, L4864A). Kind of assay: TPeA block of EMD 41000-activated L4865A RyR2. The assay is classed as biochemical. The conditions noted are these: 60 mV.
T3 sequence (E9Q401 whole entry L4864A): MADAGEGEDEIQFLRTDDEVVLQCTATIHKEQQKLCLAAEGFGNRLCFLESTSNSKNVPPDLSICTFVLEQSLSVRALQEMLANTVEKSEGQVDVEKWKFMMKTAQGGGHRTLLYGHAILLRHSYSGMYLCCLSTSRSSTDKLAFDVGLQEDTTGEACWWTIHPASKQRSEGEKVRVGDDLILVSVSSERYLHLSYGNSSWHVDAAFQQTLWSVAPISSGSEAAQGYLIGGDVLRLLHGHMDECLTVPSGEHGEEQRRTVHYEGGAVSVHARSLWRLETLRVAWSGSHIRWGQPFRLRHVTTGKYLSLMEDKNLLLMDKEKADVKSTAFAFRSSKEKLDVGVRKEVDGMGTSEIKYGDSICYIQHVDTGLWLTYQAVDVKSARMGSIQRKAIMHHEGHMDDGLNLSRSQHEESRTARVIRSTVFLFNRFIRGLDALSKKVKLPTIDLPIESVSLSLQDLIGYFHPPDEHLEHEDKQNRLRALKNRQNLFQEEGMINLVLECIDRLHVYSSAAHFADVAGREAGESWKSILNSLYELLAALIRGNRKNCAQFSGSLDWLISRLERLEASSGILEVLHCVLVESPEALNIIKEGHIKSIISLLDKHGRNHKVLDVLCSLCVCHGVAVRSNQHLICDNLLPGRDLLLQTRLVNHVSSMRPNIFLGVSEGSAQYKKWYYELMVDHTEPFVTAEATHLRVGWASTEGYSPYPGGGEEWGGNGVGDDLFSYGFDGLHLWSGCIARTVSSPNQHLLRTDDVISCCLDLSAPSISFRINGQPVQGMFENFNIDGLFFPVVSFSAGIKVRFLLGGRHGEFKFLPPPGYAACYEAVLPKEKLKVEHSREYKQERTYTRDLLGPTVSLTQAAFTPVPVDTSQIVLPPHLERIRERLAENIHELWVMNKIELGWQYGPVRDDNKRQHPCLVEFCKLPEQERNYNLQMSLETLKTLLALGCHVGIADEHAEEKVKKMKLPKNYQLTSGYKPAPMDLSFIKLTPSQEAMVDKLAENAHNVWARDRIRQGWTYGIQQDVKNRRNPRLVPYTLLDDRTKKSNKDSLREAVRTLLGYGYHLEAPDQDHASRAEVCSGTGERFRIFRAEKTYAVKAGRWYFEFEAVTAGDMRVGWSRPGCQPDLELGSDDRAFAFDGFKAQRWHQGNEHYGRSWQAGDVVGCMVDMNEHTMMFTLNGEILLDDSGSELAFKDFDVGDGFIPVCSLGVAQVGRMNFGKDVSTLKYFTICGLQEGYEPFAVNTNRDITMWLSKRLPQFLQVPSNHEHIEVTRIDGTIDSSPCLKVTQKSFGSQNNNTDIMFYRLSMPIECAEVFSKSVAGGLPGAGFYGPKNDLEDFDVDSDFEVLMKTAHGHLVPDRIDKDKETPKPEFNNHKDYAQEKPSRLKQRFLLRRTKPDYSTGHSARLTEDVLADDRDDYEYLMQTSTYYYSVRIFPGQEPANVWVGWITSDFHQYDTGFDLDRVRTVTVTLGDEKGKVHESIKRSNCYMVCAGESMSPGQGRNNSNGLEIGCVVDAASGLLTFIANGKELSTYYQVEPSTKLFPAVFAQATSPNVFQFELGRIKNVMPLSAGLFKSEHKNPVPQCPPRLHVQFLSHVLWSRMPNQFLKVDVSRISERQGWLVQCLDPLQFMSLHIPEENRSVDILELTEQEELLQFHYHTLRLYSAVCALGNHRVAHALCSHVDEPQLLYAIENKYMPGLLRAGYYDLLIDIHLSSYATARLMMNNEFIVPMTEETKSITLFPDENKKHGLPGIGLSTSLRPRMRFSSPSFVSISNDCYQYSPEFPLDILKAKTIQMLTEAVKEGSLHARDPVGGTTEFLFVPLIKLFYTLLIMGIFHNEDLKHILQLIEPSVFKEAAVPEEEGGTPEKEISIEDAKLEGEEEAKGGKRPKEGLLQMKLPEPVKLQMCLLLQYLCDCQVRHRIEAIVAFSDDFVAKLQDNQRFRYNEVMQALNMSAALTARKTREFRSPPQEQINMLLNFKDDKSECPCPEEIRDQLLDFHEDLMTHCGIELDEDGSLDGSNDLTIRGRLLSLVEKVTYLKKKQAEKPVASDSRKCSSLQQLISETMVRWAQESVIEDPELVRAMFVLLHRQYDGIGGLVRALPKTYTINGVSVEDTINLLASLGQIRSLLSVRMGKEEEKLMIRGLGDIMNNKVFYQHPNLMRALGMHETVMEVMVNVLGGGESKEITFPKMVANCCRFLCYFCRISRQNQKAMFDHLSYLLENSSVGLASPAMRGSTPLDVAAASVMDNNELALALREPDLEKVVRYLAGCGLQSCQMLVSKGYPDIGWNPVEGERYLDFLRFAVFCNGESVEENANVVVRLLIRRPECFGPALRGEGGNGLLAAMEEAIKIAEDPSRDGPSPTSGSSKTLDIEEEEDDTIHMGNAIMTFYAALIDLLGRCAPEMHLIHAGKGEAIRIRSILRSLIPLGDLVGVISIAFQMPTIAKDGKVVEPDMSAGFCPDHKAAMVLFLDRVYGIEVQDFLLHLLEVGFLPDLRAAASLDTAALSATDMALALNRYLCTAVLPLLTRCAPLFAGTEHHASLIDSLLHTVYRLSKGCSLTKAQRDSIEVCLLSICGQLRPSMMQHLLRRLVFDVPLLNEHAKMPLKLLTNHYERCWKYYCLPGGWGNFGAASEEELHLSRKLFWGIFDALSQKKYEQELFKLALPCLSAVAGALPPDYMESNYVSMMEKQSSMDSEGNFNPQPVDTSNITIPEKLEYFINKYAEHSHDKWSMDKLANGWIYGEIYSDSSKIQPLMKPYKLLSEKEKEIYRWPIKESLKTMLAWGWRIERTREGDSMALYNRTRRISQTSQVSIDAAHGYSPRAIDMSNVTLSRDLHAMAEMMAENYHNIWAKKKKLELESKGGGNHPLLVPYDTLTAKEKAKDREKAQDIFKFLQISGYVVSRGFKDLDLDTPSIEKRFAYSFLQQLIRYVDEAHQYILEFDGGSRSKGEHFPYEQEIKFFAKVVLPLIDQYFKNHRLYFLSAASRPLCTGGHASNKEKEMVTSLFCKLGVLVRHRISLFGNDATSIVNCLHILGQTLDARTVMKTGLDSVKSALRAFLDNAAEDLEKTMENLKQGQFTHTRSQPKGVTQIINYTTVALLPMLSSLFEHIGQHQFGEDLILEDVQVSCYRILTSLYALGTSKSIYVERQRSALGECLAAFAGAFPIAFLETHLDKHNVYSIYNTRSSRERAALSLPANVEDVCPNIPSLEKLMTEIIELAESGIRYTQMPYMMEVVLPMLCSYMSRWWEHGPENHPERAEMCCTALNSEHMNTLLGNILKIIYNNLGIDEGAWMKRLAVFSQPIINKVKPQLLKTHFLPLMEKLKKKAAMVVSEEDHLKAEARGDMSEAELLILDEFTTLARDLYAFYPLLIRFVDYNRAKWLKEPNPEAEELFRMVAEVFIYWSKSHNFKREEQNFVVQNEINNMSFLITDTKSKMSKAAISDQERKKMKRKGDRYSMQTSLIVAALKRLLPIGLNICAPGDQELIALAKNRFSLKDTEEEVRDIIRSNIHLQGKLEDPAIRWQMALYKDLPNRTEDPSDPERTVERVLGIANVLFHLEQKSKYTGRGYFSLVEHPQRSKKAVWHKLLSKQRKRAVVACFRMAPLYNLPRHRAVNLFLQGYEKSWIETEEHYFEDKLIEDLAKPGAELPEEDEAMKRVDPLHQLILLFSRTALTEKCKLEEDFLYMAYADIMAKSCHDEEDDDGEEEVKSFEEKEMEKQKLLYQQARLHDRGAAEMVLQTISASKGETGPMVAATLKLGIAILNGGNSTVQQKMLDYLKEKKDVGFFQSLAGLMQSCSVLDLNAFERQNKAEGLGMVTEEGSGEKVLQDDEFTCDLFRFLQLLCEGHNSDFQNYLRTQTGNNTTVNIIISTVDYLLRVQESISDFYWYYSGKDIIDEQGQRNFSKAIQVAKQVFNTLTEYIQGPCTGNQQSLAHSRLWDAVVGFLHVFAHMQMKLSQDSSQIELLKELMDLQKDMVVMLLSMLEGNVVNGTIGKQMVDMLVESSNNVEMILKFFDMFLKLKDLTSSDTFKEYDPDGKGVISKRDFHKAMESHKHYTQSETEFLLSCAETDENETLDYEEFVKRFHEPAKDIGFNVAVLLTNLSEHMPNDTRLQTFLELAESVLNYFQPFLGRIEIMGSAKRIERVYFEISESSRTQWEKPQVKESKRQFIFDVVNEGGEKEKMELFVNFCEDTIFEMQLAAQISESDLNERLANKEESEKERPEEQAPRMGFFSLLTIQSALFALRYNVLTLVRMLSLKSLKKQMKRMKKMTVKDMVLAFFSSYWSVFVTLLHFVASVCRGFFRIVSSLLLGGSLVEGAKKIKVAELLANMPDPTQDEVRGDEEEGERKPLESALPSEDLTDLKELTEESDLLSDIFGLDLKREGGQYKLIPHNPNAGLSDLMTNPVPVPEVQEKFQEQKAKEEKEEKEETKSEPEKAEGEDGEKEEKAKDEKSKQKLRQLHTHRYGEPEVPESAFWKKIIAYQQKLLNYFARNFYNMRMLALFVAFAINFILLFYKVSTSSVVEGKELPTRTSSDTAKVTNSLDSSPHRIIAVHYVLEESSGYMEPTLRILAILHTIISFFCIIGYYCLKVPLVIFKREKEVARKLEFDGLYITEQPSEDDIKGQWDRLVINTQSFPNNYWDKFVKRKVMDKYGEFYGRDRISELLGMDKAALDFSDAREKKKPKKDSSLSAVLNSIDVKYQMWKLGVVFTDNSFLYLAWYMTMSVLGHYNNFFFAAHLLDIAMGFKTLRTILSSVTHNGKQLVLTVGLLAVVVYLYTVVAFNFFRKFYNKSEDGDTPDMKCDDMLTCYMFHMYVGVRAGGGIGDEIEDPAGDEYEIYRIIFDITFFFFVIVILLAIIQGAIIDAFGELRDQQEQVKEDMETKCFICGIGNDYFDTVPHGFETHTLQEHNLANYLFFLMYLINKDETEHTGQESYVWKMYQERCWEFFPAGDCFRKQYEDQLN
Assay [5] concerns the target T1, I4861A RyR2. Put plainly: TPeA block of ryanodine-modified I4861A RyR2. The assay is classed as biochemical. The conditions noted are these: 100 µM TPeA, 60 mV. The procedure, abridged:
as §1

Assay [6] addresses T2, I4862A RyR2. Put plainly: TPeA block of ryanodine-modified I4862A RyR2. The assay is classed as biochemical. The conditions noted are these: 100 µM TPeA, 60 mV. The procedure, abridged:
as §1

The target of assay [7] is T3, L4865A RyR2. Put plainly: TPeA block of ryanodine-modified L4865A RyR2. The assay is classed as biochemical. The note with it: 100 µM TPeA, 60 mV. In outline:
as §1

Assay [8] deals with T4, I4867A RyR2 (Mus musculus, UniProt E9Q401, I4866A). Put plainly: TPeA block of ryanodine-modified I4867A RyR2. The assay is classed as biochemical. The conditions noted are these: 100 µM TPeA, 60 mV. In outline: as §1
T4 sequence (E9Q401 whole entry I4866A): as the sequence (E9Q401 whole entry L4864A) above, with A4864L, I4866A counted along it
Assay [9] concerns the target T5, F4870A RyR2 (Mus musculus, UniProt E9Q401, F4869A). Put plainly: TPeA block of ryanodine-modified F4870A RyR2. The assay is classed as biochemical. The conditions noted are these: 100 µM TPeA, 60 mV. In outline: as §1
For assay [10], the target named is T1, I4861A RyR2. Kind of assay: Ryanodine modification of I4861A RyR2. The assay is classed as biochemical. In outline:
(§2)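 Mouse RyR2 (WT or TM10 alanine mutants) was expressed in HEK293 cells by Ca²⁺ phosphate transfection for 48 h, solubilized in CHAPS/phosphatidylcholine and purified on a 0–40% sucrose gradient. Single channels were incorporated into PE bilayers with the cytosolic side cis, in symmetrical KCl with 20 mM HEPES pH 7.2, at 22 ± 2°C. After 1 µM ryanodine, amplitudes were read at 60 mV. Mean ± SEM, n = 4–7, unpaired t test.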

Assay [11] concerns the target T2, I4862A RyR2. Kind of assay: Ryanodine modification of I4862A RyR2. The assay is classed as biochemical. The procedure, abridged: as §2
The target of assay [12] is T3, L4865A RyR2. Kind of assay: Ryanodine modification of L4865A RyR2. The assay is classed as biochemical. The procedure, abridged:
as §2

The target in assay [13] is T4, I4867A RyR2. Kind of assay: Ryanodine modification of I4867A RyR2. The assay is classed as biochemical. In outline: as §2
The target in assay [14] is T5, F4870A RyR2. Put plainly: Ryanodine modification of F4870A RyR2. The assay is classed as biochemical. The procedure, abridged: as §2
Assay [15] concerns the target WT recombinant ryanodine-modified RyR2 channels (Mus musculus, UniProt E9Q401). Put plainly: biochemical.
The next assay relates to K^+ channels. The conditions noted are these: quoted range, ref Faraldo-Gómez et al., 2007; cited from earlier work.
The test system of another assay is KcsA. The note with it: cytosolic cavity of KcsA; ref Faraldo-Gómez et al., 2007; cited from earlier work.
[16] abbreviates: 1 µM ryanodine, 60 mV, lower than WT.

pKd: −log10 of the molar value. Entries after “also recorded” stand apart in the source; their conditions may differ. Ends that are not written are not given here.

T5 sequence (E9Q401 whole entry F4869A): as the sequence (E9Q401 whole entry L4864A) above, with A4864L, F4869A counted along it
Chain of recombinant WT mouse RyR2 (E9Q401 whole entry): as the sequence (E9Q401 whole entry L4864A) above, with A4864L counted along it
T1 sequence (E9Q401 whole entry I4860A/I4861A): as the sequence (E9Q401 whole entry L4864A) above, with I4860A, I4861A, A4864L counted along it
T2 sequence (E9Q401 whole entry I4861A): as the sequence (E9Q401 whole entry L4864A) above, with I4861A, A4864L counted along it

For `CCCCCC[N+](CCCCCC)(CCCCCC)CCCCCC` [THexA, tetrahexylammonium], the pKd in assay [1] is 5.59. Besides, the “fold increase in affinity between TBA and THexA” value in assay [1] (EMD 41000-activated, 610 mM K+, 60 mV, THexA relative to TBA) is listed as 69.5 -fold. Also, the “fold decrease in koff between TPeA and THexA” value in assay [1] (EMD 41000-activated, 610 mM K+, 60 mV, THexA relative to TPeA) is 1.7 -fold.
In the case of MAAVAGLYGLGEDRQHRKKQ [ShBP], the “reduction in Po” value in the assay with RyR2 (20 µM ShBP cytosolic, ryanodine-modified, symmetrical 610 mM KCl) is “no significant reduction in Po”. Besides, the “block at high K+ activity” value in the assay on RyR2 is listed as “ineffective”.
With `CCCCC[N+](CCCCC)(CCCCC)CCCCC` [TPeA, tetrapentylammonium], in [1] (EMD 41000-activated, 610 mM K+, 60 mV, TPeA relative to TBA), the “fold decrease in koff between TBA and TPeA” value was 22 -fold. Further, the “rate of dissociation (koff), difference TBA vs TPeA” value in the assay with WT mouse RyR2 is “very marked difference in the rates of dissociation of TBA and TPeA is retained”. For the same molecule, the level of block result in the assay with WT mouse RyR2 is given as “to a level indistinguishable from the closed state; also recorded: completely occlude the RyR2 pore”; on I4861A RyR2 [5], “to a level indistinguishable from the closed state”; at I4862A RyR2 [6] it was “to a level indistinguishable from the closed state”; on L4865A RyR2 [7] it was “to a level indistinguishable from the closed state”; at I4867A RyR2 [8], “to a level indistinguishable from the closed state”; at F4870A RyR2 [9], “to a level indistinguishable from the closed state”. Also, the “probability of block (1 − Po) vs WT” value on I4861A RyR2 [2] (100 µM TPeA) and at I4862A RyR2 [3] (100 µM TPeA) was “reduced significantly” throughout. Besides, the “rate of association (kon) vs WT” value at I4861A RyR2 [2] (100 µM TPeA), at I4862A RyR2 [3] (100 µM TPeA) and at L4865A RyR2 [4] (100 µM TPeA) was “unaffected” in each case. The “rate of dissociation (koff) vs WT” value on I4861A RyR2 [2] (100 µM TPeA) was “significantly increased rates of TPeA dissociation”; on I4862A RyR2 [3] (100 µM TPeA), “significantly increased rates of TPeA dissociation, with the most dramatic effect seen in I4862A”; on L4865A RyR2 [4] (100 µM TPeA), “significantly increased rates of TPeA dissociation”. Further, the “residual current vs WT” value at I4861A RyR2 [2] (100 µM TPeA) is listed as “slightly lower than the equivalent current in the WT RyR2”; on I4862A RyR2 [3] (100 µM TPeA), “indistinguishable from that of the WT channel”; at L4865A RyR2 [4] (100 µM TPeA), “indistinguishable from that of the WT channel”. In addition, the “affinity (Kd) vs WT” value on I4861A RyR2 [2] (100 µM TPeA, in words) was “significant decreases in TPeA affinity”; at I4862A RyR2 [3] (100 µM TPeA, in words), “significant decreases in TPeA affinity”; on I4861A RyR2 [5] (in words), “significant reduction in TPeA affinity”; at I4862A RyR2 [6] (in words), “significant reduction in TPeA affinity”; on L4865A RyR2 [7] (in words) it was “significant reduction in TPeA affinity”; at I4867A RyR2 [8] (in words), “significant reduction in TPeA affinity”. Moreover, the “affinity (Kd) vs WT” value on F4870A RyR2 [9] (in words) is given as “significant reduction in TPeA affinity”. Further, the “amplitude of full open state in presence of TPeA vs WT” value on I4861A RyR2 [2], on I4862A RyR2 [3] and at L4865A RyR2 [4] was “indistinguishable from that of the WT channel” throughout. Besides, the “koff vs WT” value on I4861A RyR2 [5], on I4862A RyR2 [6], on L4865A RyR2 [7], at I4867A RyR2 [8] and on F4870A RyR2 [9] was “significant increase in koff” in each case. The “kon vs WT” value at I4861A RyR2 [5] is “reduced significantly”; on I4862A RyR2 [6], “unaffected”; on L4865A RyR2 [7], “unaffected”; on I4867A RyR2 [8] it was “reduced significantly”; on F4870A RyR2 [9], “reduced significantly”. Also, the “magnitude / probability of block (1 − Po) vs WT” value on I4861A RyR2 [5], at I4862A RyR2 [6], at L4865A RyR2 [7], on I4867A RyR2 [8] and on F4870A RyR2 [9] was “lower than that seen in the WT RyR channel” throughout.
ryanodine: the “amplitude of ryanodine-modified open state vs WT modified channel” value is recorded as “not significantly different from that of the WT channel” at I4861A RyR2 [10] (1 µM ryanodine, 60 mV) and “not significantly different from that of the WT channel” at I4862A RyR2 [11] (1 µM ryanodine, 60 mV). Moreover, the “Po and unitary conductance on ryanodine modification” value at I4861A RyR2 [10] (ryanodine) is “characteristic increase in Po and reduction in unitary conductance”; at I4862A RyR2 [11] (ryanodine), “characteristic increase in Po and reduction in unitary conductance”; at L4865A RyR2 [12] (ryanodine) it was “characteristic increase in Po and reduction in unitary conductance”; on I4867A RyR2 [13] (ryanodine), “characteristic increase in Po and reduction in unitary conductance”; at F4870A RyR2 [14] (ryanodine), “characteristic increase in Po and reduction in unitary conductance”. In addition, the “reduction in conductance of ryanodine-modified state vs WT modified channel” value on L4865A RyR2 [12] (setting [16]), on I4867A RyR2 [13] (setting [16]) and at F4870A RyR2 [14] (setting [16]) was roughly 10% each time.
For the molecule MAVVAGLYGLGEDRQHRKKQ-NH2 [MHBPI], in [15], the pKd is 4.56.
On the same count and under the same terms, the result for MAQVQGLYGLGEDRQHRKKQ-NH2 [LHBP] reads 4.18.
For `CCCC[N+](CCCC)(CCCC)CCCC` [TBA, tetrabutylammonium], in [1], the negative-log Kd (pKd) was 3.75 and the koff worked out at 412 s⁻¹. Also, in the assay with WT mouse RyR2, the “rate of dissociation (koff), difference TBA vs TPeA” value was “very marked difference in the rates of dissociation of TBA and TPeA is retained”; the level of block entry is “completely occlude the RyR2 pore”. For the same molecule, the koff in the assay on K^+ channels is 10 to 200 s⁻¹. Moreover, the pore occlusion result with KcsA was “fully occludes the pore of the channel”.
In the case of MAAVVGLYGLGEDRQHRKKQ [MHBPII], in the assay on RyR2, the “block at high K+ activity” value is on record as “ineffective”.

The values are drawn from publication PMC3434103 (The Journal of General Physiology, 2012).
